The sample as a whole holds a higher share of hits than the screen did.
PostGolgi ctrl: yeast control strain growth, post-Golgi counter-screen; efflux-deficient yeast background strain, growth absorbance A615, 16 h; inhibition, % at 10 µM; AID 738; actives 5% (n = 98,000)
Yeast growth inh: yeast BB579 growth reduction in restrictive medium; S. cerevisiae BB579 growth, OD615, 48 h; inhibition, % at 10 µM; actives 0.51% (n = 140,000);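 active = inhibition above a set limit, 3 SD over the mean compound inhibition, cut at about 44% in these data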
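System: DeaD yeast strain BB579; buffer or medium: CSMM-D dextrose restrictive medium; technique: OD at 615 nm; schedule: 4 h cell preincubation, 48 h compound exposure, 30 °C humidified; doses: single 10 µM dose; controls: amphotericin B 10 µg/mL, positive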
Yeast lifespan up: extends the lifespan of yeast; actives 0.68% (n = 130,000); inhibition of the nicotinamide effect, % at 10 µM; S. cerevisiae growth with nicotinamide, OD615; deaD strain in restrictive glucose medium;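 active = inhibition above a set limit, placed 3 SD over the median of all compounds, cut at about 26% in these data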;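 note: 0% = nicotinamide-treated wells and 100% = cells grown without nicotinamide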
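System: Modified budding yeast, DeaD strain | Buffer or medium: Restrictive glucose medium | Also added: 1.5 mM nicotinamide | Doses: 10 µM single point, 0.25% DMSO | Schedule: 48 h compound exposure at 30 °C, humidified | Detection: Absorbance at 615 nm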
PostGolgi yeast: growth inhibition of a yeast mutant, post-Golgi transport screen; post-Golgi transport phenotypic cell assay; inhibition, % at 10 µM; actives 0.9% (n = 98,000); AID 739;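 note: yeast cells grown in 1536-well plates; yeast grown about 18 h at 30C before absorbance read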
Numbers without * were called inactive. Cut-off read from the data, not from the text of the source, unless noted: active = inhibition above about 30%; inactive = the rest.

What do the screens show for `CCc1[nH]c(=O)c(C#N)c2c1CCCC2`?
PostGolgi ctrl: 32*; Yeast growth inh: 3; Yeast lifespan up: -1; PostGolgi yeast: 8

Results for Nc1c(C(=O)NC2CC2)c2nc3ccccc3nc2n1-c1ccc2c(c1)OCO2 ?
PostGolgi ctrl: 10; Yeast growth inh: -91; Yeast lifespan up: 4; PostGolgi yeast: -5

What do the screens show for `COc1ccc(OC)c(N(CC(=O)Nc2cccnc2)S(=O)(=O)c2ccccc2)c1`?
PostGolgi ctrl: 8; Yeast growth inh: -10; Yeast lifespan up: -4; PostGolgi yeast: 3

What do the screens show for `Clc1ccc2nc(-c3ccc(Br)s3)cn2c1`?
PostGolgi ctrl: 31*; Yeast growth inh: -41; Yeast lifespan up: -5; PostGolgi yeast: -4

How did O=C(Nc1ccccc1N1CCCC1)c1ccco1 do in these assays?
PostGolgi ctrl: 19; Yeast growth inh: -24; Yeast lifespan up: 3; PostGolgi yeast: 11

Results for O=C(Nc1ccn(-c2ccccc2)n1)c1ccc(S(=O)(=O)N2CCCCCC2)cc1 ?
PostGolgi ctrl: 31*; Yeast growth inh: -7; Yeast lifespan up: -8; PostGolgi yeast: -8

What do the screens show for `CS(=O)(=O)N1Cc2ccccc2CC1C(=O)Nc1ccccc1C(N)=O` (configuration not stated)?
PostGolgi ctrl: 2; Yeast growth inh: -22; Yeast lifespan up: -2; PostGolgi yeast: -4

How did CC(C)(C)NC(=O)c1ccccc1-c1nc(-c2ccccc2Cl)no1 do in these assays?
PostGolgi ctrl: 30*; Yeast growth inh: 17; Yeast lifespan up: -10; PostGolgi yeast: 4

Results for COc1ccc(/C=N/NC(=O)c2ccoc2C)cc1OC ?
Yeast growth inh: -28; Yeast lifespan up: -2

What do the screens show for `Cc1ccc(-c2nc3cc(C)ccc3o2)cc1`?
PostGolgi ctrl: 8; Yeast growth inh: -50; Yeast lifespan up: -26; PostGolgi yeast: 3

How did Cc1cccc2cc3c(N)c(C(=O)Nc4ccc(N5CCOCC5)cc4)sc3nc12 do in these assays?
PostGolgi ctrl: 41*; Yeast growth inh: -39; Yeast lifespan up: -27; PostGolgi yeast: -1

What do the screens show for `CCOC(=O)N1CCC(N(C(=O)Nc2ccc(Cl)c(Cl)c2)C(C)CC)CC1` (configuration not stated)?
PostGolgi ctrl: 39*; Yeast growth inh: -44; Yeast lifespan up: -15; PostGolgi yeast: 0

Results for Cn1c(NC(=O)c2cccs2)c(-c2cccs2)c(=O)c2ccccc21 ?
PostGolgi ctrl: 32*; Yeast growth inh: -22; Yeast lifespan up: 4; PostGolgi yeast: 4

What do the screens show for `Cc1ccc(C)c(N(CC(=O)NCc2ccc3c(c2)OCO3)C(=O)CCC(=O)Nc2ccccn2)c1`?
PostGolgi ctrl: 30*; Yeast growth inh: -8; Yeast lifespan up: 1; PostGolgi yeast: -1

Results for O=Nc1c(O)n(Cc2ccc(Cl)c(Cl)c2)c2ccccc12 ?
PostGolgi ctrl: 59*; Yeast growth inh: 87*; Yeast lifespan up: -34; PostGolgi yeast: 22

Results for CCCCCC/C(C)=C1/SC(=S)NC1=O ?
PostGolgi ctrl: 55*; Yeast growth inh: 95*; Yeast lifespan up: -13; PostGolgi yeast: -3

How did O=C(CSc1n[nH]c(-c2ccccc2)n1)c1ccc(O)c(O)c1 do in these assays?
PostGolgi ctrl: 0; Yeast growth inh: -35; Yeast lifespan up: -7; PostGolgi yeast: 19

How did Cc1cc(=O)oc2cc(OC(=O)CCCCCN3C(=O)c4ccccc4C3=O)ccc12 do in these assays?
Yeast growth inh: -50; Yeast lifespan up: 32*

Results for Cc1cc(C)c(C#N)c(SCC(=O)N2CCCCC2)n1 ?
PostGolgi ctrl: 13; Yeast growth inh: -20; Yeast lifespan up: -19; PostGolgi yeast: -8

Results for O=[N+]([O-])c1ccc(OC/C=C2\Oc3ccc([N+](=O)[O-])cc3C2N2CCOCC2)cc1 (configuration not stated) ?
PostGolgi ctrl: 35*; Yeast growth inh: -59; Yeast lifespan up: -10; PostGolgi yeast: 12

How did COc1ccc2c(c1)c(=O)oc1cc(OCC(=O)N3CCCC(C)C3)ccc12 (configuration not stated) do in these assays?
PostGolgi ctrl: 59*; Yeast growth inh: -21; Yeast lifespan up: -10; PostGolgi yeast: 5

How did CCCC(=O)c1ccc(N2CCC(C)CC2)c(F)c1 do in these assays?
Yeast growth inh: -2; Yeast lifespan up: 1

What do the screens show for `Cc1ccc(S(=O)(=O)NC(CC(=O)n2nc(C)cc2C)c2ccccc2)cc1` (configuration not stated)?
PostGolgi ctrl: 35*; Yeast growth inh: -57; Yeast lifespan up: 4; PostGolgi yeast: -5

Results for Cc1cccc(N2C(=O)/C(=C\c3ccc(OC(F)F)cc3)c3ccccc3C2=O)c1 ?
Yeast growth inh: -27; Yeast lifespan up: 47*

What do the screens show for `Oc1ccc(N=C/C=C/c2ccc(Br)cc2)cc1-c1nc2ccccc2s1`?
Yeast growth inh: -19; Yeast lifespan up: -7

How did C/C(=N/NC(=O)CNC(=O)c1ccccn1)c1ccccc1 do in these assays?
Yeast growth inh: -21; Yeast lifespan up: 0

What do the screens show for `CC1=C(C(=O)OC2CCCCCCC2)C(c2cc3c(cc2Br)OCO3)CC(=O)N1` (configuration not stated)?
PostGolgi ctrl: 43*; Yeast growth inh: -45; Yeast lifespan up: 1; PostGolgi yeast: 5

What do the screens show for `CCc1cccc(CC)c1NC(=S)NCC(c1cccnc1)N1CCOCC1` (configuration not stated)?
Yeast growth inh: -9; Yeast lifespan up: 2

What do the screens show for `CCNC(=O)COC(=O)c1csc2c1CCCC2`?
Yeast growth inh: -6; Yeast lifespan up: 16

How did CCOC(=O)c1c(NC(=O)C(C)Sc2cccc[n+]2[O-])sc2c1CCN(Cc1ccccc1)C2 (configuration not stated) do in these assays?
Yeast growth inh: 91*; Yeast lifespan up: 5

How did COc1ccc(NC(=O)CSc2ccc3ccccc3c2)cc1S(=O)(=O)N1CCCCC1 do in these assays?
Yeast growth inh: -15; Yeast lifespan up: 3

Results for CC(C)C(NC(=S)NCc1ccccc1)C(=O)O (configuration not stated) ?
PostGolgi ctrl: 17; Yeast growth inh: -23; Yeast lifespan up: -4; PostGolgi yeast: -6

How did CCOC(=O)C1CCCCN1C(=O)CCc1c(C)nc2cc(-c3ccccc3)nn2c1C (configuration not stated) do in these assays?
PostGolgi ctrl: 77*; Yeast growth inh: 48*; Yeast lifespan up: 10; PostGolgi yeast: 3

How did C/C=C/C(=O)OCC(=O)Nc1nc2ccc(C)cc2s1 do in these assays?
PostGolgi ctrl: -11; Yeast growth inh: -19; Yeast lifespan up: 49*; PostGolgi yeast: -7

What do the screens show for `Cc1ccc(C(=O)c2cc3ccccc3o2)cc1`?
PostGolgi ctrl: 3; Yeast growth inh: -23; Yeast lifespan up: -19; PostGolgi yeast: 0

How did CCCCC(=O)Nc1cc(C(=O)NCCc2ccccc2)ccc1Cl do in these assays?
PostGolgi ctrl: 3; Yeast growth inh: -13; Yeast lifespan up: -7; PostGolgi yeast: 2
